Measured values taken from ChEMBL document CHEMBL1126131, “6-Alkyl-12-formylindolo[2,1-a]isoquinolines. Syntheses, estrogen receptor binding affinities, and stereospecific cytostatic activity” (1992).
“And” between values parts separate entries of the source, which are not always exact repeats. Identical values can stand only once.

Assays:
MCF7 [1] = experiment: Inhibition of hormone-sensitive MCF-7 mammary tumor cell proliferation at 1*10e-6 M; type: functional, Homo sapiens
How it was run: (§1)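 MCF-7 cells were grown in modified improved MEM with 10% newborn calf serum at 37 °C and 5% CO2, plated in 96-well plates for 3 d, then given drug medium (controls 0.1% DMF). After 3 days, cells were glutaraldehyde-fixed and crystal violet-stained; T/C = test/control optical density, corrected for initial density (vinblastine 10^-7 M). 16 replicates ± SD.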

MDA-MB-231 [2] = experiment: Inhibition of hormone-independent MDA-MB 231 mammary tumor cell proliferation at 5*10e-6 M; type: functional, Homo sapiens
How it was run: (§2)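 MDA-MB 231 cells were grown in McCoy 5a medium with 10% NCS and were pre-grown 3 d in microplates before drug medium was added (controls 0.1% DMF). After 2 days of incubation, wells were fixed with 1% glutaraldehyde, stained with 0.02% crystal violet, and read by optical density. T/C (%) was corrected for initial density (vinblastine 10^-7 M). 16 replicates ± SD.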

[3] = target: T1, Estrogen receptor (Mus musculus) (UniProt O08537+P19785); experiment: Uterotrophic effect in mice as uterine weight(mg) relative to body weight(g) at 2 ug dose; type: functional, tissue-based
How it was run: (§3)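 Uterotrophic test: 20-day-old immature female NMRI mice, six to ten per group, received compound alone in olive oil (100 μL/animal) sc on three consecutive days; controls received vehicle. After 24 h, uteri were Bouin-fixed 2 h and dried 18 h at 100 °C. Uterine dry weight (mg)/body weight (g) × 100; mean of 6 ± SD.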

[4] = target: T1, Estrogen receptor (Mus musculus); experiment: Anti-uterotrophic effect in mice as uterine weight(mg) relative to body weight(g) at 10 ug dose; type: functional
How it was run: (§4)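 Immature female NMRI mice, 20 days old, groups of six to ten; compound plus standard estrone 0.4 μg in olive oil (100 μL/animal) given sc on three consecutive days. Killed 24 h after last injection; uteri fixed in Bouin solution 2 h, dried at 100 °C for 18 h, weighed. Relative weight = uterine dry weight (mg)/body weight (g) × 100; mean of 6 animals ± SD.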

[5] = target: T1, Estrogen receptor (Mus musculus); experiment: Percent inhibition of estrone-stimulated uterotrophic effect in mice at 50 ug dose; type: functional
How it was run: (§5)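 Antiuterotrophic test in immature female NMRI mice (20 days old). Estrone 0.4 μg was co-injected with the compound in olive oil, sc daily for three days. Uterine dry weight per body weight was read 24 h after the last dose. Inhibition (%) = 100 − [(W_S,T − W_V)/(W_S − W_V) × 100], where W_V is the vehicle control.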

MCF7 [6] = experiment: Inhibition of hormone-sensitive MCF-7 mammary tumor cell proliferation at 1*10e-5 M; type: functional, Homo sapiens; how it was run: as §1
MCF7 [7] = experiment: Inhibition of hormone-sensitive MCF-7 mammary tumor cell proliferation at 1*10e-7 M; type: functional, Homo sapiens; how it was run: as §1
MDA-MB-231 [8] = experiment: Inhibition of hormone-independent MDA-MB 231 mammary tumor cell proliferation at 1*10e-5 M; type: functional, Homo sapiens; how it was run: as §2
[9] = target: T1, Estrogen receptor (Mus musculus); experiment: Uterotrophic effect in mice as uterine weight(mg) relative to body weight(g) at 250 ug dose; type: functional, tissue-based; how it was run: as §3
MCF7 [10] = experiment: Inhibition of hormone-sensitive MCF-7 mammary tumor cell proliferation at 5*10e-6 M; type: functional, Homo sapiens; how it was run: as §1
[11] = target: T1, Estrogen receptor (Mus musculus); experiment: Uterotrophic effect in mice as uterine weight(mg) relative to body weight(g) at 10 ug dose; type: functional, tissue-based; how it was run: as §3
MDA-MB-231 [12] = experiment: Inhibition of hormone-independent MDA-MB 231 mammary tumor cell proliferation at 1*10e-6 M; type: functional, Homo sapiens; how it was run: as §2
[13] = target: T1, Estrogen receptor (Mus musculus); experiment: Percent inhibition of estrone-stimulated uterotrophic effect in mice at 10 ug dose; type: functional; how it was run: as §5
[14] = target: Estrogen receptor (Bos taurus) (UniProt Q9XSB5+P49884); experiment: Relative binding affinity for calf uterine estrogen receptor compared to 17-beta-estradiol (E2); type: protein assay
How it was run: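 Competitive binding in calf uterine cytosol (final protein 3 mg/mL) in Tris-EDTA-NaN3 buffer, pH 7.5. 5 nM [3H]17β-estradiol plus competitor at 10^-9 to 10^-5 M, 18 h at 4 °C. Free ligand removed with dextran-coated charcoal (90 min, 4 °C). Nonspecific binding from 4 μM estradiol. RBA = ratio of estradiol to test molar concentrations giving 50% displacement × 100.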

[15] = target: T1, Estrogen receptor (Mus musculus); experiment: Percent inhibition of estrone-stimulated uterotrophic effect in mice at 250 ug dose; type: functional; how it was run: as §5
[16] = target: T1, Estrogen receptor (Mus musculus); experiment: Percent inhibition of estrone-stimulated uterotrophic effect in mice at 2 ug dose; type: functional; how it was run: as §5
[17] = target: T1, Estrogen receptor (Mus musculus); experiment: Anti-uterotrophic effect in mice as uterine weight(mg) relative to body weight(g) at 50 ug dose; type: functional; how it was run: as §4
[18] = target: T1, Estrogen receptor (Mus musculus); experiment: Anti-uterotrophic effect in mice as uterine weight(mg) relative to body weight(g) at 2 ug dose; type: functional; how it was run: as §4
MDA-MB-231 [19] = experiment: Inhibition of hormone-independent MDA-MB 231 mammary tumor cell proliferation at 1*10e-7 M; type: functional, Homo sapiens; how it was run: as §2
[20] = target: T1, Estrogen receptor (Mus musculus); experiment: Anti-uterotrophic effect in mice as uterine weight(mg) relative to body weight(g) at 250 ug dose; type: functional; how it was run: as §4
[21] = target: T1, Estrogen receptor (Mus musculus); experiment: Uterotrophic effect in mice as uterine weight(mg) relative to body weight(g) at 50 ug dose; type: functional, tissue-based; how it was run: as §3

T1 sequence (O08537 whole entry, looked up): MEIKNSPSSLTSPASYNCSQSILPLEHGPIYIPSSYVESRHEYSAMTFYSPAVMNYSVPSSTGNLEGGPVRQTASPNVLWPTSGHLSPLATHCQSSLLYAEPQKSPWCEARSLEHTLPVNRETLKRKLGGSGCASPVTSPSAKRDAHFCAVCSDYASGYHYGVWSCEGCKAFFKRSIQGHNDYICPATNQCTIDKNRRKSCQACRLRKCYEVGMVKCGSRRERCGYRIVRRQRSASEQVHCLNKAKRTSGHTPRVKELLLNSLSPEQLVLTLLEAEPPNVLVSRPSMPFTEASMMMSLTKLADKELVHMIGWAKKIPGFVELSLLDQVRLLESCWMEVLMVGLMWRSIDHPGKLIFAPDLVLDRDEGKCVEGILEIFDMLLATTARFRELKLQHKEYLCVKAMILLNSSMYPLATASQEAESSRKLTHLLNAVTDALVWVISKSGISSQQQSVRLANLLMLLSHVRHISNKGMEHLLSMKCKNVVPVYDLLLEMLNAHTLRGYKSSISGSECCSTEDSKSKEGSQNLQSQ
T1 sequence (P19785 whole entry, looked up): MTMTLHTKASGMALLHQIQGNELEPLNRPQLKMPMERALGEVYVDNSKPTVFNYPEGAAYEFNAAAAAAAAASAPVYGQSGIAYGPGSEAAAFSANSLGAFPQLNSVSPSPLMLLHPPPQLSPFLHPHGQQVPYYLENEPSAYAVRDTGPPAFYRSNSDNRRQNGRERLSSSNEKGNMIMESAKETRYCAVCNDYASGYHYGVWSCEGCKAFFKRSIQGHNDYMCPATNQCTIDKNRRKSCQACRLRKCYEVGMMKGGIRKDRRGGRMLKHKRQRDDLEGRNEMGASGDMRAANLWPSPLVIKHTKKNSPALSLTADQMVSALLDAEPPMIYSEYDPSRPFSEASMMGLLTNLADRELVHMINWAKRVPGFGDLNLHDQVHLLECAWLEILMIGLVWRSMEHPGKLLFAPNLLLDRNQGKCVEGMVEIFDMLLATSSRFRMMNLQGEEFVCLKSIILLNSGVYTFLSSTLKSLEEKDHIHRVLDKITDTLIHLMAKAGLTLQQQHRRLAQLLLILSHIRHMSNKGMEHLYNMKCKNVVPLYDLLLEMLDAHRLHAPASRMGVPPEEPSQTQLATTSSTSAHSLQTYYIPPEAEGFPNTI

SMILES	inhibition [5]	inhibition [13]	relative binding affinity (RBA) [14]	inhibition [15]	inhibition [16]	T/C (MCF7 [1])	T/C (MDA-MB-231 [2])	Relative uterus weight [3]	Relative uterus weight [4]	T/C (MCF7 [6])	T/C (MCF7 [7])	T/C (MDA-MB-231 [8])	Relative uterus weight [9]	T/C (MCF7 [10])	Relative uterus weight [11]	T/C (MDA-MB-231 [12])	Relative uterus weight [17]	Relative uterus weight [18]	T/C (MDA-MB-231 [19])	Relative uterus weight [20]	further results
CCCCCC1Cc2cc(OC(C)=O)ccc2-c2c(C=O)c3ccc(OC(C)=O)cc3n21 (stereo not drawn)	52%	25%	0.6	38%	19%	90%	70%	16.4	46.4	0%	101%	27%	19.5	0%	16.6	105%	35.6	49	118%	41.2	Relative uterus weight [21]: 15.8
CC/C(=C(\c1ccccc1)c1ccc(OCCN(C)C)cc1)c1ccccc1 [TAMOXIFEN]						57%				18%	85%			43%							
CCCCC1Cc2cc(OC(C)=O)ccc2-c2c(C=O)c3cc(OC(C)=O)ccc3n21 (stereo not drawn)	18%	17%	2.1	50%	20%	12%	12%	20.2	48.2	0%	81%	12%	25.5	0%	18.6	73%	47.8	46.7	116%	34.3	Relative uterus weight [21]: 9.1
CC(=O)Oc1ccc2c(c1)CC(C)n1c-2c(C=O)c2cc(OC(C)=O)ccc21 (stereo not drawn)	49%	36%	3.9	32%	0%	94%	94%	14.8	42.8	23%	93%	61%	43.2	54%	18.2	104%	36.5	60.5	109%	44.4	Relative uterus weight [21]: 24.6
CC(=O)Oc1ccc2c(c1)CC(C)n1c-2c(C=O)c2ccc(OC(C)=O)cc21 (stereo not drawn)	30%	14%	1.7	38%	20%	106%	79%	19.6	48.5	1%	97%	45%	19.9	36%	18.2	112%	42.6	45.3	109%	39.7	Relative uterus weight [21]: 18.2
CCCCCC1Cc2cc(OC(C)=O)ccc2-c2c(C=O)c3cc(OC(C)=O)ccc3n21 (stereo not drawn)	24%	14%	1.9	8%	0%	94%	80%	17.9	51	37%	102%	47%	22.5	77%	16	100%	47.1	57.3	105%	53.8	Relative uterus weight [21]: 20.2
CCCC1Cc2cc(OC(C)=O)ccc2-c2c(C=O)c3cc(OC(C)=O)ccc3n21 (stereo not drawn)	26%	20%	2.6	28%	27%	86%	43%	16.9	41.1	0%	99%	9%	32.9	9%	21.1	106%	39.2	38.8	109%	38.5	Relative uterus weight [21]: 24.9

Second part, led by results:

inhibition [5]	inhibition [13]	relative binding affinity (RBA) [14]	inhibition [15]	inhibition [16]	SMILES	T/C (MCF7 [1])	T/C (MDA-MB-231 [2])	Relative uterus weight [3]	Relative uterus weight [4]	T/C (MCF7 [6])	T/C (MCF7 [7])	T/C (MDA-MB-231 [8])	Relative uterus weight [9]	T/C (MCF7 [10])	Relative uterus weight [11]	T/C (MDA-MB-231 [12])	Relative uterus weight [17]	Relative uterus weight [18]	T/C (MDA-MB-231 [19])	Relative uterus weight [20]	further results
35%	41%	0.5	65%	39%	CCCC1Cc2cc(OC(C)=O)ccc2-c2c(C=O)c3ccc(OC(C)=O)cc3n21 (stereo not drawn)	1%	15%	20.4	38.4 and 16.9	0%	71%	14%	17.4	0%	17.1	31%	40.7	39.4	100%	29.5	
27%	14%	1.3	38%	17%	CCC1Cc2cc(OC(C)=O)ccc2-c2c(C=O)c3ccc(OC(C)=O)cc3n21 (stereo not drawn)	83%	34%	15.9	49	0%	89%	10%	22.8	2%	17.7	92%	44.2	47.9	101%	40.2	Relative uterus weight [21]: 18.2
74%	22%	3.3	80%	25%	CCC1Cc2cc(OC(C)=O)ccc2-c2c(C=O)c3cc(OC(C)=O)ccc3n21 (stereo not drawn)	91%	86%	18.2	46.1	12%	85%	52%	41.8	43%	17.2	111%	27	45.3	106%	24.6	Relative uterus weight [21]: 20.5
8%	20%	0.7	19%	6%	CCCCC1Cc2cc(OC(C)=O)ccc2-c2c(C=O)c3ccc(OC(C)=O)cc3n21 (stereo not drawn)	0%	24%	16.7	46.7	0%	66%	16%	10.6	0%	13.7	30%	51.8	52.8	104%	47.5	Relative uterus weight [21]: 12.3
